Tests used:
[1] = target: Inhibitor of nuclear factor kappa-B kinase subunit beta (Homo sapiens, UniProt O14920); experiment: Inhibition of IKKB in human HeLa cells lysate pre incubated for 15 mins followed by ADP acyl phosphate probe addition and measured after 10 mins by LC-MS/MS analysis; assay type: subcellular
[2] = target: Cyclin-dependent kinase 2 (Homo sapiens, UniProt P24941); experiment: Inhibition of CDK2 in human HeLa cells lysate at 50 uM pre incubated for 15 mins followed by ADP acyl phosphate probe addition and measured after 10 mins by LC-MS/MS analysis relative to control; assay type: subcellular; conditions: time 25.0 min
How it was run: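 KiNativ profiling in HeLa lysate (5 mg/mL total protein). Lysate incubated 15 min with inhibitor at 50, 10, 2, 0.8 or 0 μM. ATP or ADP acylphosphate probe then added (5 μM final) and reacted 10 min. Reaction stopped with urea and analysed by targeted MS, using up to four fragment ions per kinase peptide-probe conjugate. % inhibition taken against untreated lysate. Run in duplicate.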

[3] = MRT in Sprague-Dawley rat at 2 mg/kg, po measured up to 8 hrs by LC-MS/MS analysis; assay type: ADME, organism-based; conditions: in vivo
[4] = target: Ribosomal protein S6 kinase alpha-3 (Homo sapiens, UniProt P51812); experiment: Inhibition of RSK2 domain 1 in human HeLa cells lysate pre incubated for 15 mins followed by ADP acyl phosphate probe addition and measured after 10 mins by LC-MS/MS analysis; assay type: subcellular
[5] = Toxicity in C57Bl/6 mouse assessed as effect on locomotor activity at 50 mg/kg, ip for 14 days; assay type: organism-based; conditions: in vivo, 336 h, time 14 day
[6] = target: Serine/threonine-protein kinase 3 (Homo sapiens, UniProt Q13188); experiment: Inhibition of MST2 in human HeLa cells lysate pre incubated for 15 mins followed by ADP acyl phosphate probe addition and measured after 10 mins by LC-MS/MS analysis; assay type: subcellular
[7] = target: T1, Dual specificity mitogen-activated protein kinase kinase 3 (Homo sapiens) (UniProt P46734); experiment: Inhibition of MAP2K3 in human HeLa cells lysate at 2 uM pre incubated for 15 mins followed by ADP acyl phosphate probe addition and measured after 10 mins by LC-MS/MS analysis relative to control; assay type: subcellular; conditions: time 25.0 min
T1 sequence (whole entry): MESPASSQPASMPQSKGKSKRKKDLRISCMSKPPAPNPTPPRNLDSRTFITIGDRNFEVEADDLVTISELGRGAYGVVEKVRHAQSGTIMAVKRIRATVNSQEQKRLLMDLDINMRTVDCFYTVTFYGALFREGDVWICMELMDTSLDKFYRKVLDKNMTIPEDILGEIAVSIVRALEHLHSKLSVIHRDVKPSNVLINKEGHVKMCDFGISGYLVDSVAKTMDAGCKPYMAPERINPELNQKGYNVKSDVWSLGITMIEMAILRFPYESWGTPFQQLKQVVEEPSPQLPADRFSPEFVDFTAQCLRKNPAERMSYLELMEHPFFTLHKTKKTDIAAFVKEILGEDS

[8] = target: Serine/threonine-protein kinase Nek7 (Homo sapiens, UniProt Q8TDX7); experiment: Inhibition of NEK7 in human HeLa cells lysate pre incubated for 15 mins followed by ATP acyl phosphate probe addition and measured after 10 mins by LC-MS/MS analysis; assay type: subcellular
[9] = target: Cyclin-dependent kinase 15 (Homo sapiens, UniProt Q96Q40); experiment: Inhibition of PFTAIRE2 in human HeLa cells lysate pre incubated for 15 mins followed by ADP acyl phosphate probe addition and measured after 10 mins by LC-MS/MS analysis; assay type: subcellular
[10] = target: T2, Serine/threonine-protein kinase Nek9 (Homo sapiens) (UniProt Q8TD19); experiment: Inhibition of NEK9 in human HeLa cells lysate at 50 uM pre incubated for 15 mins followed by ADP acyl phosphate probe addition and measured after 10 mins by LC-MS/MS analysis relative to control; assay type: subcellular; conditions: time 25.0 min
T2 sequence (whole entry): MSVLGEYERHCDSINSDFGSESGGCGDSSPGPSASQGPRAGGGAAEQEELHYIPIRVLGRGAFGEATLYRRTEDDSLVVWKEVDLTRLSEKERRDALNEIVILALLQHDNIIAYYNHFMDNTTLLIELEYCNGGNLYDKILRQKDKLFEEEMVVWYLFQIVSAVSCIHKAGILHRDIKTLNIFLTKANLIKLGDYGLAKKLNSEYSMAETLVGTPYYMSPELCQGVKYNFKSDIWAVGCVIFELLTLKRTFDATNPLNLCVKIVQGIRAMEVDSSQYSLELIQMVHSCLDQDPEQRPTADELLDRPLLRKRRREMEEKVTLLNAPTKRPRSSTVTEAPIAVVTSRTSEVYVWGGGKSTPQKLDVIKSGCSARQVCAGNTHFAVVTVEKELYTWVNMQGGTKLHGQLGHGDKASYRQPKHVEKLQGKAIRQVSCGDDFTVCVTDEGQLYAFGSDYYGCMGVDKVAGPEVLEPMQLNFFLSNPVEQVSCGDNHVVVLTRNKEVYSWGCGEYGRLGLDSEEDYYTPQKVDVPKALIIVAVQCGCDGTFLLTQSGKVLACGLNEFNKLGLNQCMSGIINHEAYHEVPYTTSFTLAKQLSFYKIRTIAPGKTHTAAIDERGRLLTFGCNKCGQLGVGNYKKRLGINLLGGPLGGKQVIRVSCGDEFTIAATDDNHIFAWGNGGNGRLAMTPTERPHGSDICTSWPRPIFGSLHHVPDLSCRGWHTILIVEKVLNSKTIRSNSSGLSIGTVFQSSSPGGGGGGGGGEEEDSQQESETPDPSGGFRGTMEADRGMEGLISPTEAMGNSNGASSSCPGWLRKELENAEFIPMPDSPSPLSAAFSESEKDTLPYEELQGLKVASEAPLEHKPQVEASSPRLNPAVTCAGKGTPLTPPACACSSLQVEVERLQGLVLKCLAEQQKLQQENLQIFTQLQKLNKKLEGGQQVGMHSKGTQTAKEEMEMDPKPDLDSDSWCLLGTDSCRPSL

[11] = target: Non-receptor tyrosine-protein kinase TNK1 (Homo sapiens, UniProt Q13470); experiment: Binding affinity to TNK1 (unknown origin) assessed as dissociation constant by ATP-competition binding assay
[12] = target: Ribosomal protein S6 kinase alpha-5 (Homo sapiens, UniProt O75582); experiment: Inhibition of MSK1 domain 1 K2 site in human HeLa cells lysate pre incubated for 15 mins followed by ADP acyl phosphate probe addition and measured after 10 mins by LC-MS/MS analysis; assay type: subcellular
[13] = target: Mitogen-activated protein kinase kinase kinase 8 (Homo sapiens, UniProt P41279); experiment: Inhibition of COT in human HeLa cells lysate pre incubated for 15 mins followed by ADP acyl phosphate probe addition and measured after 10 mins by LC-MS/MS analysis; assay type: subcellular
[14] = target: Serine/threonine-protein kinase Chk2 (Homo sapiens, UniProt O96017); experiment: Inhibition of CHK2 in human HeLa cells lysate at 10 uM pre incubated for 15 mins followed by ADP acyl phosphate probe addition and measured after 10 mins by LC-MS/MS analysis relative to control; assay type: subcellular; conditions: time 25.0 min
[15] = target: Glycogen synthase kinase-3 beta (Homo sapiens, UniProt P49841); experiment: Inhibition of GSK3B isoform 2 in human HeLa cells lysate pre incubated for 15 mins followed by ATP acyl phosphate probe addition and measured after 10 mins by LC-MS/MS analysis; assay type: subcellular
Glycogen synthase kinase-3 beta, sequence (P49841 whole entry, canonical isoform): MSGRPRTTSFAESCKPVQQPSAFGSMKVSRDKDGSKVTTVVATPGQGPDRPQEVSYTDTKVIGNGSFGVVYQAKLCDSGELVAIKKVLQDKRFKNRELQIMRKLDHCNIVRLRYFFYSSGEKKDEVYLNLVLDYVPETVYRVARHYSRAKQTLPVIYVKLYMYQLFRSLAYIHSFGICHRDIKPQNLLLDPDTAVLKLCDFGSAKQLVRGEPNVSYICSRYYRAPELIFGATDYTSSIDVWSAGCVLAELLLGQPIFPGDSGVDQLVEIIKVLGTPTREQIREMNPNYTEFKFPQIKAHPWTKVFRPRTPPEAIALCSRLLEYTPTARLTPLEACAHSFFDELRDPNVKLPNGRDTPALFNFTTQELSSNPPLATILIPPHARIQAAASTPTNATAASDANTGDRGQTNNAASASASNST

Ribosomal protein S6 kinase alpha-5, sequence (O75582 whole entry, the tested form may be a part): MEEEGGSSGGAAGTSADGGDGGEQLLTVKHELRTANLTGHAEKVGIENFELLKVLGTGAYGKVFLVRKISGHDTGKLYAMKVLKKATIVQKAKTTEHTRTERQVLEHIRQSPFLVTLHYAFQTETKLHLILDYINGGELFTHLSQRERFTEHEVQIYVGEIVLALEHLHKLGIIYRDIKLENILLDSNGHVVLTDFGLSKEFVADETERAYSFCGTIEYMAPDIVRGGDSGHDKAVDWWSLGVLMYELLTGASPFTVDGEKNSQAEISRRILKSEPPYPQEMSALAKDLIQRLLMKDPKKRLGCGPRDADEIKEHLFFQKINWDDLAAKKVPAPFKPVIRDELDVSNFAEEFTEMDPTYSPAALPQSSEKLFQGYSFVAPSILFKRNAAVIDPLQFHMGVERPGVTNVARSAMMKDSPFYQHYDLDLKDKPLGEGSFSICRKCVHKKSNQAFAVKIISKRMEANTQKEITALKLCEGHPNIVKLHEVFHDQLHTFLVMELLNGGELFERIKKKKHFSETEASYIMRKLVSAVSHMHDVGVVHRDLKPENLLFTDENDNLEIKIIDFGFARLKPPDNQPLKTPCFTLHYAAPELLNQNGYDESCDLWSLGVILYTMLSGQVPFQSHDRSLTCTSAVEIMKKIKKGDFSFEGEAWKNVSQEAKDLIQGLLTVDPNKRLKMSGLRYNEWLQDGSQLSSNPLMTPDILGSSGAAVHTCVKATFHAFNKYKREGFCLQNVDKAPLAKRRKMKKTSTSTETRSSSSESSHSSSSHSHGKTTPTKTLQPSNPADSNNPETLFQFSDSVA
Mitogen-activated protein kinase kinase kinase 8, sequence (P41279 whole entry): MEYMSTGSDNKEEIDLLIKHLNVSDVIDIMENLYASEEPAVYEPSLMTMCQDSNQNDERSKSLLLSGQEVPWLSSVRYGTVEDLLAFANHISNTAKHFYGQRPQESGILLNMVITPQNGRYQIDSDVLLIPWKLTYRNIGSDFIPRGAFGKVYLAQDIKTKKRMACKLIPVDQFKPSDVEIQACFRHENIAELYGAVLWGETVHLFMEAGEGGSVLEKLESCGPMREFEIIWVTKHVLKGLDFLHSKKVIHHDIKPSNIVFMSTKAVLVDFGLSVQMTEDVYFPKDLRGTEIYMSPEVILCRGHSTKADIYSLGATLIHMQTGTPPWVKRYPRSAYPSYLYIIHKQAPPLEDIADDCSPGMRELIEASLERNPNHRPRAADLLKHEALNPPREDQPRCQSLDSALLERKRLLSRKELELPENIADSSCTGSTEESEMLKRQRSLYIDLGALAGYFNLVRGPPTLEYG
Cyclin-dependent kinase 15, sequence (Q96Q40 whole entry): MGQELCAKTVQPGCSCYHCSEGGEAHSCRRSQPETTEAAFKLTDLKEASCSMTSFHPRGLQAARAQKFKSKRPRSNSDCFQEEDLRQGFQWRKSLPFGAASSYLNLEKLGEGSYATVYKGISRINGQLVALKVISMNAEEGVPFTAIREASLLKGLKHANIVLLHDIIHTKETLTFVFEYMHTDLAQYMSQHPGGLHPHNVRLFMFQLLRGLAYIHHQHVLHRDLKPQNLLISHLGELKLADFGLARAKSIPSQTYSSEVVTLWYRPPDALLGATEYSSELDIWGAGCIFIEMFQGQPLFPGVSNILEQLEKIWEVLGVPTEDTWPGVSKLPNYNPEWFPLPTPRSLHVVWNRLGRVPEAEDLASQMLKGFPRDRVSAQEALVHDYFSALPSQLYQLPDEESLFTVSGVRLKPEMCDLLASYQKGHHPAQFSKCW
Non-receptor tyrosine-protein kinase TNK1, sequence (Q13470 whole entry, the tested form may be a part): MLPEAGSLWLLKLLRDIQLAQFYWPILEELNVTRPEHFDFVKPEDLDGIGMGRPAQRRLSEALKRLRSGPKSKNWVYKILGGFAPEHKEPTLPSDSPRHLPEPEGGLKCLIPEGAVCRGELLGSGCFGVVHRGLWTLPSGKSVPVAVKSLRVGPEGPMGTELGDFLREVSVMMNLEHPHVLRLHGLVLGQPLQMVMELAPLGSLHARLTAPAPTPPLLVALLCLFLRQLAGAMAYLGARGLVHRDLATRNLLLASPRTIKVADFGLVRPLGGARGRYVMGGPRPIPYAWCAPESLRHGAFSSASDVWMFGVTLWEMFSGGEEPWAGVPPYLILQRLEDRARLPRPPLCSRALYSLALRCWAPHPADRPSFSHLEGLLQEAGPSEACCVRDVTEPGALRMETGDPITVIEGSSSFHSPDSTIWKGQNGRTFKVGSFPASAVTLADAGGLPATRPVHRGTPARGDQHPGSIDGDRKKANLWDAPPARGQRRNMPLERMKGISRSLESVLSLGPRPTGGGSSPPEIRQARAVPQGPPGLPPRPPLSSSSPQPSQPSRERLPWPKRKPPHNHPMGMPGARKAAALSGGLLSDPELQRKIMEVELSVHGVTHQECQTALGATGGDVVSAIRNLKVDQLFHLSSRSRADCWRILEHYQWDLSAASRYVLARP
Serine/threonine-protein kinase Nek7, sequence (Q8TDX7 whole entry): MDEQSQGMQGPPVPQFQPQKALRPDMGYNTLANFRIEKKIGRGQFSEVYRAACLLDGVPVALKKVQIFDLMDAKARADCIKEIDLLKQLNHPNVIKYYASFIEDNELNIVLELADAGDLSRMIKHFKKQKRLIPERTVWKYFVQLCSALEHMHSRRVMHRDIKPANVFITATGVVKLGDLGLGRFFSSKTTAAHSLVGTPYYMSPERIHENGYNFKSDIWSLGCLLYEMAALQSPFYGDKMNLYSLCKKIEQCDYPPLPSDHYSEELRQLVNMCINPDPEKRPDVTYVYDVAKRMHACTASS
Ribosomal protein S6 kinase alpha-3, sequence (P51812 whole entry, the tested form may be a part): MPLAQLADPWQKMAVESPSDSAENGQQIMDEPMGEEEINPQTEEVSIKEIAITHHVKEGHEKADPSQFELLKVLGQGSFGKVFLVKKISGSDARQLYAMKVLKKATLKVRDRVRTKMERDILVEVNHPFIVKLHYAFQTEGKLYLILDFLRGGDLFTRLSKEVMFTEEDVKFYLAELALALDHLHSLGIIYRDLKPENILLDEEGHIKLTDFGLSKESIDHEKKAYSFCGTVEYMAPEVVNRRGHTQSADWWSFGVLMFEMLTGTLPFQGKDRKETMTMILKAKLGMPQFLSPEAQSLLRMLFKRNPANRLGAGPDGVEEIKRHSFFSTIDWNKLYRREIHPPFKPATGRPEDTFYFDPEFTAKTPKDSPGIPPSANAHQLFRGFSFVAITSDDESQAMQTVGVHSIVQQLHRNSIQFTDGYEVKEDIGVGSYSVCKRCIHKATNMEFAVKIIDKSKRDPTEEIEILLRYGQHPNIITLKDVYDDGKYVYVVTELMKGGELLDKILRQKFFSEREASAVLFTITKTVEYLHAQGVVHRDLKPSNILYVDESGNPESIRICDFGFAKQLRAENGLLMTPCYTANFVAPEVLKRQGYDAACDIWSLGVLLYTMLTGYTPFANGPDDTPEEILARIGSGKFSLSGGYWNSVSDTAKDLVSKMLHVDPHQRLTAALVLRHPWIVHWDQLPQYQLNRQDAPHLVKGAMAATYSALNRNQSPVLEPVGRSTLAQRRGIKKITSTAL
Inhibitor of nuclear factor kappa-B kinase subunit beta, sequence (O14920 whole entry): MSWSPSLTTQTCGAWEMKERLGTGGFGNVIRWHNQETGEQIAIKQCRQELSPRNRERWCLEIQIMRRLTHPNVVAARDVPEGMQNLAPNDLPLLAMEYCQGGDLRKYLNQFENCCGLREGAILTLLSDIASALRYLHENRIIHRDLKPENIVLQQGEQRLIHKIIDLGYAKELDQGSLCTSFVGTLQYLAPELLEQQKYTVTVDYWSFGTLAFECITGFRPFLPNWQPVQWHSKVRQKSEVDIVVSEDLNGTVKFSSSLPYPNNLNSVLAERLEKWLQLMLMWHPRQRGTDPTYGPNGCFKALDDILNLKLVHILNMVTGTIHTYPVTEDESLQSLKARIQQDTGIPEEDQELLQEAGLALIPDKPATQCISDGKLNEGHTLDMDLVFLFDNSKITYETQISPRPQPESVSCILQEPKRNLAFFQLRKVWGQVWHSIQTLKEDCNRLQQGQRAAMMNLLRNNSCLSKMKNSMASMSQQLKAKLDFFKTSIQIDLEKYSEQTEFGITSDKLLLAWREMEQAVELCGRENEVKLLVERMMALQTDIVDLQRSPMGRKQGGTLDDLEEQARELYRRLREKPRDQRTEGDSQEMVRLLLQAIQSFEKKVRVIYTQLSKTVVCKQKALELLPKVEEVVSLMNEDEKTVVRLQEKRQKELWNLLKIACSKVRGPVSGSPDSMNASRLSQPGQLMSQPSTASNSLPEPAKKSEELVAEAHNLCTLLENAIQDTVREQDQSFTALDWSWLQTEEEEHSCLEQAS

SMILES: CCOc1cc(N2CCC(O)CC2)ccc1Nc1ncc2c(n1)N(C)c1ccccc1C(=O)N2C
- IC50 [1]: > 50 µM
- inhibition [2]: -3.2%
- MRT [3]: 4.8 h
- IC50 [4]: > 50 µM
- Activity [5]: Non-Toxic
- IC50 [6]: > 50 µM
- inhibition [7]: 7.5%
- IC50 [8]: > 50 µM
- IC50 [9]: > 50 µM
- inhibition [10]: 4.5%
- Kd [11]: 0.89 µM
- IC50 [12]: > 50 µM
- IC50 [13]: > 50 µM
- inhibition [14]: 1.1%
- IC50 [15]: > 50 µM
